How the values were obtained:
[1] = tested on: Human immunodeficiency virus 1; assay: Antiviral activity against wild type Human immunodeficiency virus 1 3B infected in human MT4 cells assessed as inhibition of viral replication; format: functional, organism-based
Method in brief: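 EC50 values are averages of at least two independent experiments (typically three to four), each run in quadruplicate. For the serum-shifted line, the same antiviral assay includes 50% human serum, used as a functional measure of plasma protein binding.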

[2] = Bioavailability in rat at 50 mg/mL formulated with 25 mg/mL of poloxamer 338 and sucrose in water administered intramuscularly measured after 1 month; format: ADME, organism-based; settings: in vivo, im
Method in brief: (§1)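 Nanosuspension depot given by a single intramuscular injection in rats. Blood is sampled at regular intervals over two months. Absolute bioavailability is assessed after 1 month of sampling as ((AUC_IM × dose_IV)/(AUC_IV × dose_IM)) × 100, relative to intravenous dosing.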

[3] = Plasma clearance in rat at 2 mg/kg, iv; format: ADME, organism-based; design: dose 2 mg/kg, route intravenous
Method in brief: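 Single intravenous dose of 2 mg/kg in rats. The formulation is typically 1 mg/mL in PEG400/ethanol/saline (70/20/10). Clearance values are averages from two or three animals. High is >3 L/h/kg (>70% liver blood flow) and low is <1.3 L/h/kg (<30%).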

[4] = tested on: Human immunodeficiency virus 1; assay: Selectivity ratio of EC50 for Human immunodeficiency virus 1 3B clinical isolate harboring L10I/M46I/I64V/I84V/L90M/I93L protease mutant to EC50 for wild type Human immunodeficiency virus 1 3B; format: functional
[5] = Aqueous solubility of the compound in crystalline polymorphic form; format: physicochemical
[6] = tested on: Human immunodeficiency virus 1; assay: Selectivity ratio of EC50 for Human immunodeficiency virus 1 3B clinical isolate harboring L10I/I13V/M46I/I50V/L63P/L76V protease mutant to EC50 for wild type Human immunodeficiency virus 1 3B; format: functional
[7] = Drug metabolism in human liver microsomes at 1 uM after 15 mins; format: ADME, Microsome; settings: read-out: Drug metabolism
Method in brief: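 Human liver microsome incubation at 37 °C for 15 min with compound at 1 µM; turnover expressed as percent of compound metabolized.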

[8] = tested on: Human immunodeficiency virus 1; assay: Selectivity ratio of EC50 for Human immunodeficiency virus 1 3B clinical isolate harboring L10I/K20R/M36I/G48V/ I62V/A71V/V82A/I93L protease mutant to EC50 for wild type Human immunodeficiency virus 1 3B; format: functional
[9] = tested on: Human immunodeficiency virus 1; assay: Antiviral activity against Human immunodeficiency virus 1 3B clinical isolate harboring L10I/K20R/M36I/G48V/ I62V/A71V/V82A/I93L protease mutant infected in human MT4 cells assessed as inhibition of viral replication; format: functional, organism-based
Method in brief: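 Each assay run in quadruplicate. Values are averages of at least two independent experiments, typically three to four. Cytotoxicity (CC50) was measured in parallel in MT4 cells.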

[10] = tested on: Human immunodeficiency virus 1; assay: Antiviral activity against wild type Human immunodeficiency virus 1 3B infected in human MT4 cells assessed as inhibition of viral replication in presence of 50% human serum
[11] = Bioavailability in rat at 100 mg/mL formulated with polysorbate 20 and NaCl in water administered intramuscularly measured after 1 month; format: ADME, organism-based; settings: in vivo, im; method in brief: as §1
[12] = tested on: Human immunodeficiency virus 1; assay: Antiviral activity against Human immunodeficiency virus 1 3B clinical isolate harboring L10I/M46I/I64V/I84V/L90M/I93L protease mutant infected in human MT4 cells assessed as inhibition of viral replication; format: functional, organism-based
Method in brief: (§2)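 Inhibition of replication in MT4 cells infected with protease-mutant HIV-1 clinical isolates, reported as EC50. Each assay run in quadruplicate. Values are averages of at least two independent experiments, typically three to four. Cytotoxicity (CC50) was measured in parallel in MT4 cells.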

[13] = tested on: Human immunodeficiency virus 1; assay: Antiviral activity against Human immunodeficiency virus 1 3B clinical isolate harboring L10I/I13V/M46I/I50V/L63P/L76V protease mutant infected in human MT4 cells assessed as inhibition of viral replication; format: functional, organism-based; method in brief: as §2
[14] = Cytotoxicity against human MT4 cells; format: cell-based
[15] = Bioavailability in rat at 50 mg/mL formulated with Vit-E TPGS, DSPG and sucrose in water administered intramuscularly measured after 1 month; format: ADME, organism-based; settings: in vivo, im; method in brief: as §1
[16] = Bioavailability in rat at 100 mg/mL formulated with 25 mg/mL of polysorbate 20 and 9 mg/mL of NaCl in water administered intramuscularly measured after 1 month; format: ADME, organism-based; settings: in vivo, im; method in brief: as §1
[17] = Bioavailability in rat at 50 mg/mL formulated with Vit-E TPGS in water administered intramuscularly measured after 1 month; format: ADME, organism-based; settings: in vivo, im; method in brief: as §1
[18] = Bioavailability in rat at 50 mg/mL formulated with 12.5 mg/mL of poloxamer 338 and sucrose in water administered intramuscularly measured after 1 month; format: ADME, organism-based; settings: in vivo, im; method in brief: as §1

Row | SMILES | EC50 [1] [nM] | bioavailability at 1 month [2] [%] | clearance [3] [mL/min/kg] | Ratio EC50 [4] | solubility [5] [µg/mL] | Ratio EC50 [6] | metabolised at 0.25 h, 1 µM [7] [%] | Ratio EC50 [8] | EC50 [9] [nM] | EC50 [10] [nM] | bioavailability at 1 month [11] [%] | EC50 [12] [nM] | EC50 [13] [nM] | CC50 [14] [nM] | bioavailability at 1 month [15] [%] | bioavailability at 1 month [16] [%] | bioavailability at 1 month [17] [%] | bioavailability at 1 month [18] [%]
1 | COC(=O)N[C@H](C(=O)N[C@@H](Cc1ccc(-c2ccc(N(C)C)nc2)cc1)[C@@H](O)C[C@@H](Cc1ccccc1F)C(=O)N[C@H]1c2cc(F)cc(Cl)c2OC[C@H]1O)C(C)(C)C | 1.7 | 5 | 13.3 | <1 | < 100 | <1 | 22 | <1 | 0.8 | 6 | 3 | 1.3 | 0.9 | > 10000 | 12 |  |  | 
2 | COC(=O)N[C@H](C(=O)N[C@@H](Cc1ccc(-c2ccc(OC)nc2)cc1)[C@@H](O)C[C@@H](Cc1ccccc1F)C(=O)N[C@H]1[C@H](C)CCC[C@H]1O)C(C)(C)C | 0.8 |  | 90 | <1 | < 100 | <1 | 99 | <1 | 0.5 | 2 |  |  | 0.3 | > 10000 |  | > 100 |  | 
3 | COC(=O)N[C@H](C(=O)N[C@@H](Cc1ccc(-c2ccc(OC)nc2)cc1)[C@@H](O)C[C@@H](Cc1ccccc1F)C(=O)N[C@H]1c2ccsc2CC[C@H]1O)C(C)(C)C | 1.1 |  | 80 | <1 | < 100 | <1 | 91 | <1 | 0.4 | 3.7 |  | 0.9 | 0.6 | > 10000 |  |  | 100 | > 100

— ChEMBL document CHEMBL2321652, “Design and synthesis of HIV-1 protease inhibitors for a long-acting injectable drug application” (Bioorg Med Chem Lett, 2013)
